Experimental data collected from several papers.
Values after ≈ are worked out from the molar mass of the structure shown.
Organism: Escherichia coli

C#CCCCCCCCCC=CCC(O)CC(O)CO (stereo not drawn) — IC50 (microbial growth, broth dilution; ATCC35218): > 200 µg/mL
CC(C)Oc1c(NC(=O)c2ccc(NC(=O)[C@H](CC(N)=O)NC(=O)c3ccc(NC(=O)c4ccc(C(F)(F)F)cc4)cc3)cc2)ccc(C(=O)Nc2ccc(C(=O)O)cc2)c1O — MIC (microbial growth; DSM1116): 0.5 µg/mL (≈ 0.585 µM)
Cc1ccc(C(C)C)cc1OCc1cn(-c2ccc(S(N)(=O)=O)cc2)nn1 — IC50 (microbial growth, broth dilution; ATCC25922): 289 µg/mL
CC(C)c1ccc(O)c(=O)cc1 — MIC80 (microbial growth, broth dilution; ATCC35218): 58.1 µM (≈ 9.54 µg/mL)
Cc1ccc(C(C)C)cc1OCc1cn(-c2ccc([N+](=O)[O-])cc2)nn1 — IC50 (microbial growth, broth dilution; ATCC25922): 532 µg/mL
COc1cc(C=Cc2cc(-c3ccccc3)nc(O)n2)ccc1O — inhibition zone (microbial growth, disc diffusion; ATCC25922; 250 µg/mL): 6 mm
N=C(N)c1ccc(OCc2ccc3ccc(COc4ccc(C(=N)N)cc4)cc3c2)cc1 — MIC (microbial growth; BW25113; 20 h): > 200 µg/mL
Cc1ccc2nc(-c3cc(Br)ccc3O)[nH]c2c1 — MIC (microbial growth, broth dilution; ATCC25922): 64 µg/mL (≈ 211 µM)
CCCCCCCCCC(=O)Oc1c(C)c(O)c(C(=O)/C=C/c2ccccc2)c(OC)c1C — MBC (microbial killing, broth dilution; ATCC25922): > 5000 µg/mL
Fc1ccc(-c2nc3ccccc3[nH]2)cc1 — MIC (microbial growth, broth dilution; ATCC25922): 256 µg/mL (≈ 1210 µM)
N=C(N)c1ccccc1OCc1ccc(COc2ccccc2C(=N)N)cc1 — MIC (microbial growth; BW25113): > 200 µg/mL
Cc1ccc(S(=O)(=O)Oc2cccc3cccnc23)cc1 — IC50 (microbial growth, broth dilution; ATCC25922): 133 µg/mL
CC(C)CC1NC(=O)C(C(=O)NC(C(=O)NC2C(=O)N3C2SC(C)(C)C3C(=O)O)c2ccccc2)=C1O (stereo not drawn) — inhibition zone (microbial growth, well diffusion; BW25113; 200 µM): 9 mm
Cc1ccc(C(C)C)cc1OS(=O)(=O)c1ccc([N+](=O)[O-])cc1 — IC50 (microbial growth, broth dilution; ATCC25922): 176 µg/mL
CCCC(=O)Oc1c(C)c(O)c(C(=O)/C=C/c2ccccc2)c(OC)c1C — MBC (microbial killing, broth dilution; ATCC25922): > 5000 µg/mL
Oc1ccc(-c2cc(Cl)sc2Cl)cc1O — IC50 (microbial growth; AS19; 10 h): 6.1 µM
COc1c(N2C[C@@H]3CCCN[C@@H]3C2)c(F)cc2c(=O)c(C(=O)O)cn(C3CC3)c12 — MIC90 (microbial growth; ATCC 8739, ATCC8739): 0.06 µg/mL (≈ 0.149 µM)
O=[N+]([O-])c1ccc(-c2nc3ccccc3n2Cc2ccccc2)cc1 — MIC (microbial growth, broth dilution; ATCC25922): 64 µg/mL (≈ 194 µM)
CC(C)Oc1c(NC(=O)c2ccc(NC(=O)[C@H](CC(N)=O)NC(=O)c3ccc(CCNC(=O)c4ccc(C#N)cc4)cc3)cc2)ccc(C(=O)Nc2ccc(C(=O)O)cc2)c1O — MIC (microbial growth; DSM1116): 0.25 µg/mL (≈ 0.298 µM)
O=C1C=C(O)C(=O)c2ccccc21 — IC50 (microbial growth, broth dilution; ATCC25922): 179 µg/mL
CCOC(=O)c1c(N)csc1-c1cn(-c2ccccc2)nc1-c1ccc(C)cc1 — MBC (microbial killing, broth dilution): 0.125 µg/mL (≈ 0.31 µM)
O=C(N[C@H](CO)[C@H](O)c1ccc([N+](=O)[O-])cc1)C(Cl)Cl — MIC90 (microbial growth; ATCC 8739, ATCC8739): 3.9 µg/mL (≈ 12.1 µM)
N=C(N)c1ccccc1OCCCCCOc1ccccc1C(=N)N — MIC (microbial growth, broth dilution; BW25113): > 200 µg/mL
Cc1ccc(C(C)C)cc1O — IC50 (microbial growth, broth dilution; ATCC25922): 96.2 µg/mL
